Measured values from ChEMBL document CHEMBL1138624, “Design, synthesis, and quantitative structure-activity relationship of cytotoxic gamma-carboline derivatives” (Bioorg Med Chem, 2009).

Legend:
Format in all cases: functional, cell-based
[1] = Cytotoxicity against human SGC cells after 48 hrs by MTT assay
Procedure, shortened: (§1)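 Cell lines sourced from Shanghai Institute of Pharmaceutical Industry; K562R is a multidrug-resistant subline. Cells exposed to compound for 48 h, then MTT in RPMI-1640 added with a further 4 h at 37 °C. Formazan dissolved in DMSO, absorbance read at 570 nm. Triplicate wells in three independent experiments. IC50 (50% inhibition of viability) from dose-effect analysis, reported as mean of three experiments.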

[2] = tested on: A549; assay: Cytotoxicity against human A549 cells after 48 hrs by MTT assay; conditions: A549, 48 h; procedure, shortened: as §1
[3] = tested on: K562; assay: Cytotoxicity against multidrug-resistant human K562 cells after 48 hrs by MTT assay; conditions: K562, 48 h; procedure, shortened: as §1
[4] = tested on: K562; assay: Cytotoxicity against human K562 cells after 48 hrs by MTT assay; conditions: K562, 48 h; procedure, shortened: as §1
[5] = tested on: HCT-116; assay: Cytotoxicity against human HCT116 cells after 48 hrs by MTT assay; conditions: HCT-116, 48 h; procedure, shortened: as §1
[6] = tested on: MCF7; assay: Cytotoxicity against human MCF7 cells after 48 hrs by MTT assay; conditions: MCF7, 48 h; procedure, shortened: as §1

Structure (SMILES) | IC50 [1] | IC50 [2] | IC50 [3] | IC50 ([4]; read-out: IC50) | IC50 ([4]; read-out: pIC50 (converted)) | IC50 [5] | IC50 [6]
O=S(=O)(Oc1cccc2ccccc12)c1ccc2[nH]c3ccncc3c2c1 | 23.3 µM | 33.4 µM | 10.7 µM | 25.9 µM | 25.9 µM | 39.4 µM | 14.3 µM
CCn1c2ccncc2c2cc(S(=O)(=O)Nc3cc(OC)c(OC)c(OC)c3)ccc21 | > 100 µM | > 100 µM | > 100 µM | 6.09 µM | 6.1 µM | 32.3 µM | 5.8 µM
CCn1c2ccncc2c2cc(NC(=O)c3ccc(OC)cc3)ccc21 | 21.3 µM | 72 µM | 5.15 µM | 11.3 µM | 11.3 µM | 50.7 µM | 4.92 µM
CCn1c2ccncc2c2cc(NC(=O)c3ccc(Br)cc3)ccc21 | 71.2 µM | > 100 µM | 15.6 µM | 13.2 µM | 13.2 µM | > 100 µM | 11.9 µM
CCn1c2ccncc2c2cc(NC(=O)c3ccccc3Cl)ccc21 | 20.8 µM | 37.3 µM | 22.9 µM | 8.58 µM | 8.57 µM | 2.63 µM | 6.52 µM
CCn1c2ccncc2c2cc(NC(=O)c3cc(OC)c(OC)c(OC)c3)ccc21 | 16.1 µM | 15.9 µM |  | 13.6 µM | 13.6 µM |  | 
CCN(c1cc(OC)c(OC)c(OC)c1)S(=O)(=O)c1ccc2c(c1)c1c[n+](CC)ccc1n2CC | > 100 µM | > 100 µM | > 100 µM | > 100 µM |  | > 100 µM | > 100 µM
CCn1c2ccncc2c2cc(S(=O)(=O)Nc3ccc4c(ccn4C)c3)ccc21 | 73.2 µM | 73.5 µM | 16.8 µM | 12.2 µM | 12.2 µM | 23.2 µM | 4.99 µM
COc1cc(OS(=O)(=O)c2ccc3[nH]c4ccncc4c3c2)cc(OC)c1OC | 0.15 µM |  | 2.62 µM | 4.5 µM | 4.5 µM | 0.77 µM | 0.86 µM
O=S(=O)(Oc1ccccc1)c1ccc2[nH]c3ccncc3c2c1 | > 100 µM | > 100 µM | 48.9 µM | 77.4 µM | 77.4 µM | 45.2 µM | 38.6 µM
COc1ccccc1OS(=O)(=O)c1ccc2[nH]c3ccncc3c2c1 | 54.3 µM | 32 µM | 15.3 µM | 14.1 µM | 14.1 µM | 64.1 µM | 24.7 µM
O=S(=O)(Nc1cccc2ncccc12)c1ccc2[nH]c3ccncc3c2c1 | 95.4 µM | 22.8 µM | 18.5 µM | 12.7 µM | 12.7 µM | 30.8 µM | 23.7 µM
CCn1c2ccncc2c2cc(NC(=O)c3ccc(S(C)(=O)=O)cc3)ccc21 | 36 µM | > 100 µM | 96.6 µM | 22.9 µM | 22.9 µM | > 100 µM | 22.8 µM
CCn1c2ccncc2c2cc(NC(=O)c3ccccc3O)ccc21 | 19.2 µM | > 100 µM | 22.9 µM | 12.7 µM | 12.7 µM | > 100 µM | 20.9 µM
COc1ccc(OS(=O)(=O)c2ccc3[nH]c4ccncc4c3c2)cc1 | 21.4 µM | 22.6 µM | 5.7 µM | 6.6 µM | 6.61 µM | 23.9 µM | 16 µM
CCN(c1cc(OC)c(OC)c(OC)c1)S(=O)(=O)c1ccc2c(c1)c1cnccc1n2CC | 13.8 µM | 33.9 µM | 3.02 µM | 1.02 µM | 1.02 µM | 10.2 µM | 2.07 µM
O=[N+]([O-])c1ccc(OS(=O)(=O)c2ccc3[nH]c4ccncc4c3c2)cc1 | 7.15 µM | 17.5 µM | 8.34 µM | 27.9 µM | 27.9 µM | 21 µM | 10.8 µM
O=S(=O)(Oc1cccc(Cl)c1)c1ccc2[nH]c3ccncc3c2c1 | 5.82 µM | 43.6 µM | 8.42 µM | 13.2 µM | 13.2 µM | 42.7 µM | 47.5 µM
Nc1ccc(OS(=O)(=O)c2ccc3[nH]c4ccncc4c3c2)cc1 | 2.12 µM | 10.1 µM | 5.95 µM | 18.4 µM | 18.5 µM | 20.9 µM | 16.6 µM
CCn1c2ccncc2c2cc(NC(=O)c3cccnc3)ccc21 | 50.9 µM | 73.5 µM | 40.6 µM | 14.5 µM | 14.5 µM | 87.2 µM | 18.1 µM
O=S(=O)(Oc1ccc(Cl)cc1)c1ccc2[nH]c3ccncc3c2c1 | 39.7 µM | 47.3 µM | 13.9 µM | 20.5 µM | 20.5 µM | 32 µM | 26.3 µM
CCn1c2ccncc2c2cc(S(=O)(=O)Nc3ccncc3)ccc21 | > 100 µM | > 100 µM | > 100 µM | > 100 µM |  | > 100 µM | > 100 µM
CCn1c2ccncc2c2cc(S(=O)(=O)Nc3ccccc3)ccc21 | 8 µM | > 100 µM | > 100 µM | 20.7 µM | 20.7 µM | 13.7 µM | 0.88 µM
COc1cc(NS(=O)(=O)c2ccc3[nH]c4ccncc4c3c2)cc(OC)c1OC | > 100 µM | 48.2 µM | 73.4 µM | 11.3 µM | 11.3 µM | 16.9 µM | 19.2 µM
CCn1c2ccncc2c2cc(NC(=O)c3ccccc3)ccc21 | 26.5 µM | > 100 µM | 10.6 µM | 26.2 µM | 26.2 µM | > 100 µM | 11.8 µM
